Our source for the inhibition, Activity and IC50 values is ChEMBL document CHEMBL4028911, “Discovery of a Small-Molecule Bromodomain-Containing Protein 4 (BRD4) Inhibitor That Induces AMP-Activated Protein Kinase-Modulated Autophagy-Associated Cell Death in Breast Cancer” (J Med Chem, 2017).

In data set [1] the target is T1, Bromodomain-containing protein 4 (Homo sapiens, UniProt O60885). The experiment in a line: Inhibition of BRD4 in human MDA-MB-231 cells assessed as downregulation of AKT phosphorylation at ser473 at 3 uM measured up to 36 hrs by Western blot analysis. Type of data set: cell-based. The essentials:
(§1)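 MCF-7 (1.5 μM) or MDA-MB-231 (3 μM) cells treated for indicated times. Adherent and floating cells lysed in RIPA with 1 mM PMSF. Equal protein run on 10-15% SDS-PAGE, blotted to PVDF, blocked in milk or BSA, HRP/ECL detection. β-actin loading control.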
(In general: Immunoblotting shows a protein as a band on a membrane.)

Data set [2] has as its target T1, Bromodomain-containing protein 4. The experiment in a line: Inhibition of BRD4 in human MDA-MB-231 cells assessed as reduction in FIP200 protein expression at 3 uM up to 36 hrs by Western blot analysis. Format: cell-based. The essentials: as §1
For data set [3], the system named is Mus musculus. The experiment in a line: In vivo Antiproliferative activity in BALB/c mouse xenografted with human MCF7 cells assessed as increase in LC3 expression at 100 mg/kg, ig administered once a day for 24 days by hematoxylin-staining based immunohistochemistry analysis. Type of data set: functional, organism-based. The essentials:
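Xenograft tumors from vehicle and 100 mg/kg groups were formalin-fixed and sectioned. Antigen retrieval by microwaving in EDTA buffer (pH 8.0) or citrate buffer (pH 6.0). […] Percentage of positive staining quantified.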

The target in data set [4] is T2, Bromodomain-containing protein 2 (Homo sapiens, UniProt P25440). The experiment in a line: Inhibition of recombinant human N-terminal GST-tagged BRD2 bromodomain-1 (65 to 187 residues) expressed in Escherichia coli expression system after 120 mins by TR-FRET assay. The essentials: (§2)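 TR-FRET bromodomain binding. Recombinant BRD domain, BET ligand and test agent in 20 μl assay buffer with 1% DMSO final. Incubated 120 min at room temperature. Blank lacks BET ligand.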
T2 sequence (P25440 whole entry, the tested form may be a part): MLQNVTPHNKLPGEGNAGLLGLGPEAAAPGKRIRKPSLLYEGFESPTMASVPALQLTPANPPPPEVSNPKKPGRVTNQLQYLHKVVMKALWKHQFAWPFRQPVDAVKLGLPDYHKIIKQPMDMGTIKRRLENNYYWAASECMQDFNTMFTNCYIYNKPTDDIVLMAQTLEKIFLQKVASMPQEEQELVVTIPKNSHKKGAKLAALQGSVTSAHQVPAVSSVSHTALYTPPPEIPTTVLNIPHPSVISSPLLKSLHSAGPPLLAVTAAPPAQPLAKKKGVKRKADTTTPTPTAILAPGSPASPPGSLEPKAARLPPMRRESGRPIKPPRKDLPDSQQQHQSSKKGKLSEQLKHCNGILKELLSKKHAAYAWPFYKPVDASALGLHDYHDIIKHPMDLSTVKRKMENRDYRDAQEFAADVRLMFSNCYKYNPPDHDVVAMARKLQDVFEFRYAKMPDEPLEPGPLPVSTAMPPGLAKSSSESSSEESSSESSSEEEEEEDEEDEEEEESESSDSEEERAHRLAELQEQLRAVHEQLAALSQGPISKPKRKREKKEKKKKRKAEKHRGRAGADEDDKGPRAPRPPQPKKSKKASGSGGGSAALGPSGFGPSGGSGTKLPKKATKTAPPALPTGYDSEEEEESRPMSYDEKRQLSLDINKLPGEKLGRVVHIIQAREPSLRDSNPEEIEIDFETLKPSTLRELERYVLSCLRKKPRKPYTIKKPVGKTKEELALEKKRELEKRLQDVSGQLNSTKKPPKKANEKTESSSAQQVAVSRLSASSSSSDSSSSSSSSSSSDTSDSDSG
(Time-resolved FRET reads energy transfer from a long-lived donor to a nearby acceptor.)

Data set [5] has as its target T1, Bromodomain-containing protein 4. The experiment in a line: Inhibition of BRD4 in human MCF7 cells assessed as downregulation of AKT phosphorylation at ser473 at 1.5 uM measured up to 36 hrs by Western blot analysis. Format: cell-based. The essentials:
as §1

The test system of data set [6] is Mus musculus. The experiment in a line: Toxicity in BALB/c mouse xenografted with human MDA-MB-231 cells assessed as effect on body weight at 25 to 100 mg/kg, ig administered once a day for […] measured every 3 days. Type of data set: organism-based. Particulars: in vivo, po. The essentials:
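Female BALB/c nude mice (6-8 weeks, 20-22 g) with subcutaneous MCF-7 or MDA-MB-231 xenografts (5×10^6 cells). At 100 mm3, given 25, 50 or 100 mg/kg intragastrically once daily, or vehicle, for 24 or 27 days. Body weight recorded every 3 days. MCF-7 n=7, MDA-MB-231 n=6 per group.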
(In general: In xenograft studies the graft and the host belong to different species.)

Data set [7] deals with Bromodomain-containing protein 3 (Homo sapiens, UniProt Q15059). The experiment in a line: Inhibition of recombinant human N-terminal GST-tagged BRD3 bromodomain-2 (306 to 417 residues) expressed in Escherichia coli expression system after 120 mins by TR-FRET assay. The essentials: as §2
Bromodomain-containing protein 3, sequence (Q15059 whole entry, the tested form may be a part): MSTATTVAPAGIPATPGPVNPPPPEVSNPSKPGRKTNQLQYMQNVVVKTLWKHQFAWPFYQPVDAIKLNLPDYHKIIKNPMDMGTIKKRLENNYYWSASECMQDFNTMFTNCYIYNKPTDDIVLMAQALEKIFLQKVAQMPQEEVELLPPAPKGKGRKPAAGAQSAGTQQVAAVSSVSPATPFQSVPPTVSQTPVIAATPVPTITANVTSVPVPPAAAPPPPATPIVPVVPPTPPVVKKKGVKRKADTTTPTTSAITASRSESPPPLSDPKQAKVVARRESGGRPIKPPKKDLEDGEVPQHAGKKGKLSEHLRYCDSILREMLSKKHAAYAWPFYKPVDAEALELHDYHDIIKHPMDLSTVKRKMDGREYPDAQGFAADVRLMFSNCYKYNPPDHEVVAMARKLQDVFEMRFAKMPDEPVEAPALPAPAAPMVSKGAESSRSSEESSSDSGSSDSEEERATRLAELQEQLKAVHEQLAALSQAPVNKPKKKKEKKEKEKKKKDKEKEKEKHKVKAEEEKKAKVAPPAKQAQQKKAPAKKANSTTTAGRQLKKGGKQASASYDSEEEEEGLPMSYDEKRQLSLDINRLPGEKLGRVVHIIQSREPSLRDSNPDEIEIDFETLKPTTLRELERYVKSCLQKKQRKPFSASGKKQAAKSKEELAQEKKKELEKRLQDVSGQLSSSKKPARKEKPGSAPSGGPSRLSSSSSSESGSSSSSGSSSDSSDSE
For data set [8], the target named is T2, Bromodomain-containing protein 2. The experiment in a line: Inhibition of recombinant human N-terminal GST-tagged BRD2 bromodomain-2 (339 to 459 residues) expressed in Escherichia coli expression system after 120 mins by TR-FRET assay. The essentials:
as §2

Data set [9] addresses AMP-activated protein kinase, AMPK (Homo sapiens) (UniProt P54646+O43741+P54619+Q9UGJ0+Q9Y478+Q13131+Q9UGI9). The experiment in a line: Activation of AMPK (unknown origin) at 1 to 10^6 nM using MBP as substrate after 60 mins in presence of ATP by […] assay. The essentials: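 ADP-Glo luminescent kinase assay; AMPK or ULK1 enzyme, substrate, ATP and compound diluted in 40 mM Tris pH 7.5, 20 mM MgCl2, 0.1 mg/ml BSA, 50 µM DTT. Enzyme (10 ng) mixed with MBP (0.1 µg/µl)/ATP (10 µM) and compound, 60 min at room temperature. ADP-Glo reagent 40 min, then detection reagent 30 min, luminescence read; signal rises with kinase activity.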

Data set [10] concerns the target Bromodomain testis-specific protein (Homo sapiens, UniProt Q58F21). The experiment in a line: Inhibition of recombinant human N-terminal GST-tagged BRDT bromodomain-1 (22 to 138 residues) expressed in Escherichia coli expression system after 120 mins by TR-FRET assay. The essentials: as §2
In data set [11] the test system is MDA-MB-231. The experiment in a line: Induction of autophagy in human MDA-MB-231 cells assessed as assessed as cytoplasmic vacuolization. Type of data set: functional, cell-based.
The target in data set [12] is T1, Bromodomain-containing protein 4. The experiment in a line: Inhibition of BRD4 in human MCF7 cells assessed as downregulation of c-Myc expression at 1.5 uM measured up to 36 hrs by Western blot analysis. Format: cell-based. The essentials:
as §1

In data set [13] the test system is MDA-MB-231. The experiment in a line: Induction of autophagy in human MDA-MB-231 cells assessed as reduction in cell viability at 3 uM administered at 1 hr post […] addition by MTT assay. Type of data set: functional, cell-based. The essentials: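 MDA-MB-231 cells seeded at 5×10^4 cells/ml and grown 24 h. 3-MA (1 mM) added 1 h before 3 μM test agent. MTT (5 mg/ml) for 4 h, formazan dissolved in DMSO, absorbance read at 570 nm.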

Data set [14] concerns MDA-MB-231. The experiment in a line: Induction of autophagy in human MDA-MB-231 cells assessed as LC3 lipidation at 3 uM in presence of ATG5 siRNA by Western blot analysis. Format: functional, cell-based.
A further data set deals with MCF7. The experiment in a line: Induction of autophagy in human MCF7 cells assessed as upregulation of beclin1 expression at 1.5 uM measured up to 36 hrs by Western blot analysis. Format: functional, cell-based. The essentials:
(§3)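 MCF-7 (1.5 µM) or MDA-MB-231 (3 µM) cells treated for indicated times. Adherent and floating cells lysed in RIPA with 1 mM PMSF, 4°C for 1 h. Equal protein run on 10-15% SDS-PAGE, transferred to PVDF, blocked with milk or BSA, probed with primary then HRP secondary antibodies, ECL detection; β-actin as loading control.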

The test system of data set [15] is MDA-MB-231. The experiment in a line: Induction of autophagy in human MDA-MB-231 cells assessed as downregulation of p62/SQSTM1 expression at 3 uM measured up to 36 hrs by Western blot analysis. Format: functional, cell-based. The essentials: as §3
The subject of data set [16] is MDA-MB-231. The experiment in a line: Induction of autophagy in human MDA-MB-231 cells assessed as downregulation of p62/SQSTM1 expression at 3 uM in presence of ATG5 siRNA by Western blot analysis. Format: functional, cell-based.
In data set [17] the target is T1, Bromodomain-containing protein 4. The experiment in a line: Inhibition of BRD4 in human MDA-MB-231 cells assessed as reduction in ULK1 protein expression at 3 uM up to 36 hrs by Western blot analysis. Format: cell-based. The essentials:
as §1

Data set [18] deals with MDA-MB-231. The experiment in a line: Inhibition of BRD4 protein expression in human MDA-MB-231 cells at 3 uM measured up to 36 hrs by Western blot analysis. Type of data set: functional, cell-based. The essentials: as §1
For data set [19], the system named is MDA-MB-231. The experiment in a line: Induction of autophagy in human MDA-MB-231 cells assessed as increase in LC3-2 expression at 3 uM by Western blot analysis. Format: functional, cell-based. Particulars: TDE = time-dependent effect. The essentials: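 MDA-MB-231 cells (DMEM, 10% FBS, 37 °C, 5% CO2) exposed to 3 μM for indicated times. Adherent and floating cells collected, lysed in RIPA with 1 mM PMSF at 4 °C for 1 h. Protein quantified by DC assay, resolved on 10-15% SDS-PAGE, blotted to PVDF, ECL detection.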

The target in data set [20] is T1, Bromodomain-containing protein 4. The experiment in a line: Inhibition of recombinant human BRD4 bromodomain-1 (49 to 170 residues) expressed in Escherichia coli expression system after 120 mins by TR-FRET assay.

Structures are written as SMILES. Active and inactive are the calls of the source. The calls are words filed in the database; no cut-off is given here.

For `Cc1cc(-c2nc3sc4c(c3c(=O)[nH]2)CCN(C)C4)cc(C)c1O`, the inhibition entry (in data set [1]; in data set [2]; in [5]; in data set [12]; in data set [17]; in the data set with MDA-MB-231 [18]) was “Active” each time. Moreover, the outcome with Mus musculus [3], with MDA-MB-231 [11], with MCF7 and with MDA-MB-231 [15] was Active. Besides, the IC50 is 24.6 µM in data set [4]; over 100 µM in data set [7]; over 100 µM in data set [8]; over 100 µM in data set [10]; 0.47 µM in [20]. For the same compound, the results for the Activity result in the data set on Mus musculus [6] and in the data set with MDA-MB-231 [19] were “Non-Toxic” and “Tde”, respectively. Besides, the outcome (in [9]; in the data set on MDA-MB-231 [13]; in the data set with MDA-MB-231 [14]; in the data set with MDA-MB-231 [16]) was inactive.

The IC50 is the concentration that inhibits the measured activity by half.
